Screens (PubChem)
EBNA-1 inh: blocks EBNA-1 binding to DNA | hit rate 0.34% among 300,000 | EBNA-1 DNA binding, fluorescence polarization | inhibition, % at 14.8 µM; in the data active = inhibition above about 28%
PfGluPho inh: PfG6PD (Plasmodium falciparum) enzyme inhibition; PfGluPho enzyme, NADPH resazurin-diaphorase fluorescence; inhibition, % at 20 µM; hit rate 0.78% among 350,000; AID 504690;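 active = inhibition reaching at least a set limit at 20 µM in the primary screen, cut at about 59% in these data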;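 also: 0% = DMSO wells with substrate and 100% = DMSO wells lacking glucose-6-phosphate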
ZTA DNA inh: counter-screen for EBNA-1 inhibitors: inhibitors of Epstein-Barr virus ZTA; ZTA-DNA binding, fluorescence polarization; inhibition, % at 11 µM; hit rate 0.15% among 320,000; AID 2234; in the data active = inhibition above about 33%
PfM18AAP inh-1: PfM18AAP enzyme inhibition; recombinant PfM18AAP, H-Glu-NHMec fluorogenic cleavage; inhibition, % at 7.35 µM; hit rate 1.2% among 290,000;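 active = inhibition above the campaign mean inhibition over all tested compounds plus 3 SD, cut at about 28% in these data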;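 also: 0% = plate median of test compound wells and 100% = 2 mM ZnCl2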
UBC13 inh: inhibitors of human UBC13 polyubiquitin chain formation; P61088; TR-FRET; inhibition, % at 20 µM; hit rate 0.47% among 330,000; AID 485273; in the data active = inhibition above about 45%, passing the limit was not always enough; inconclusive = no clear call, values can overlap the other calls
Apaf1 inhib: inhibitors of human Apaf-1 apoptosome; O14727; reconstituted apoptosome caspase-3 activity, DEVD-Rh110 fluorescence; inhibition, % at 20 µM; hit rate 0.71% among 330,000; AID 489030; active = inhibition of at least 40% at 20 µM;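 also: plate controls were DMSO wells for no effect and DEVD-CHO caspase inhibitor wells for full effect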
Target sequence (O14727 whole entry, looked up): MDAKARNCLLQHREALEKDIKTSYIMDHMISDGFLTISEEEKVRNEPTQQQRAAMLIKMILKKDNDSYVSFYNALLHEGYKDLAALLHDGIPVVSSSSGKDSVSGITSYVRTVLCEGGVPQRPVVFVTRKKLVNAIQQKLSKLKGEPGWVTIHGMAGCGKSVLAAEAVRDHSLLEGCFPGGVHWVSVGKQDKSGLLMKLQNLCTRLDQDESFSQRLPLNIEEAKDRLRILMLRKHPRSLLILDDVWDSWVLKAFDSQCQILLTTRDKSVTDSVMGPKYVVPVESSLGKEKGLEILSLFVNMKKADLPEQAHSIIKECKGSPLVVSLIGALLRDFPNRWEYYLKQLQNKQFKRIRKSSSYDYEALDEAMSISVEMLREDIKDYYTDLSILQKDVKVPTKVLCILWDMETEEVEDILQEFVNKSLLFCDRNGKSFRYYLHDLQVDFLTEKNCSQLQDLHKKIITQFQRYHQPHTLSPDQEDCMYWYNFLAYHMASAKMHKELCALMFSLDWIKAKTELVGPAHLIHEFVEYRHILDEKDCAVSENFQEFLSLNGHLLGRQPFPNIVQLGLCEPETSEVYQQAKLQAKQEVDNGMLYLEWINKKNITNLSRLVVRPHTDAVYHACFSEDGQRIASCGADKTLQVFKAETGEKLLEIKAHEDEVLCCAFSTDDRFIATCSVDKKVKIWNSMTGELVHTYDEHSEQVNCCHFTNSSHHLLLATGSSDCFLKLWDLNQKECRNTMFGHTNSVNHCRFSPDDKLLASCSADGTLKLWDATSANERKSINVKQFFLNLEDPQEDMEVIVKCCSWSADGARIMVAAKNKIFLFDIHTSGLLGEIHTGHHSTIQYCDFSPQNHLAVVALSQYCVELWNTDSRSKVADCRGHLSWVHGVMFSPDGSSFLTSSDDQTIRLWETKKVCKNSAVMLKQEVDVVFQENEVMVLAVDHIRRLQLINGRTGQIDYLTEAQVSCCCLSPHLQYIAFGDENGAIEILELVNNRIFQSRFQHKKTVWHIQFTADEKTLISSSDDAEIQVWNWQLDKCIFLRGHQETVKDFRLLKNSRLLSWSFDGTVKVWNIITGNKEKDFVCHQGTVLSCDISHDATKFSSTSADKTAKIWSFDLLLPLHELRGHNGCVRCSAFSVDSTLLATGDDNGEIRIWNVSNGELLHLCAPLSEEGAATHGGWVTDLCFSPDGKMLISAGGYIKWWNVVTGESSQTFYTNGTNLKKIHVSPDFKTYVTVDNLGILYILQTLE
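Material: reconstituted apoptosome with Apaf-1, cytochrome c, caspase-9, procaspase-3, dATP / Buffer or medium: pH 7.5 Hepes buffer with CHAPS, BSA, DTT / Also added: cytochrome c with DEVD-Rh110 / Schedule: compound with Apaf-1, dATP, procaspase-3 30 min, then 50 min reaction, room temperature / Technique: rhodamine 110 fluorescence at Ex 480/Em 540 nm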
PfM18AAP inh-2: PfM18AAP inhibition, confirmation; shares compounds with PfM18AAP inh-1; inhibition, % at 7.35 µM; recombinant PfM18AAP, H-Glu-NHMec fluorogenic cleavage; hit rate 28% among 2,400; AID 2170;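 active = mean inhibition over replicate wells above the hit cutoff set for the earlier primary screen, cut at about 29% in these data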;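 also: 0% = median of test compound wells and 100% = 2 mM ZnCl2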
CTSL1 confirm: counter-screen for PFM18AAP inhibitors: confirmation of human cathepsin L inhibitors | shares compounds with PfM18AAP inh-1 | purified cathepsin L1, Z-Leu-Arg-MCA fluorescence | inhibition, % at 5.96 µM | 2,400 tested, under 10 active;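 active = average inhibition across replicates above the hit cutoff set in the earlier primary screen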;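 also: 0% = median of test compound wells and 100% = Z-Phe-Ala-diazomethylketone 1 µM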
* = called active by the depositor. Rows were chosen to be rich in hits. Some 2.9% of all compounds tested hit in one or more screens of this group.

Results for CCOC(=O)N1CCN(C(=O)c2cccc(S(=O)(=O)Nc3ccc(F)cc3)c2)CC1 ?
PfGluPho inh: -13

How did OC(C[n+]1ccccc1)c1ccccc1 (stereo unspecified) do in these assays?
EBNA-1 inh: -17; PfGluPho inh: -8; ZTA DNA inh: 2; PfM18AAP inh-1: -9; UBC13 inh: -8; Apaf1 inhib: -2

Results for CCC(c1nnc(SCC(=O)Nc2c(F)cccc2F)n1Cc1ccccc1)N(C)C (stereo unspecified) ?
EBNA-1 inh: 11; PfGluPho inh: -14; ZTA DNA inh: 8; PfM18AAP inh-1: -1; UBC13 inh: 3; Apaf1 inhib: -6

What do the screens show for `COc1cccc(-c2sc3ccc(OC)cc3c2-c2ccc(OC)cc2F)c1`?
PfGluPho inh: 8; ZTA DNA inh: 9; UBC13 inh: 0; Apaf1 inhib: -5

What do the screens show for `COC(=O)C1C(O)=C(C=NCC(C)N=CC2=C(O)C(C(=O)OC)C(C)(C)CC2=O)C(=O)CC1(C)C` (stereo unspecified)?
EBNA-1 inh: 7; PfGluPho inh: 8; ZTA DNA inh: -13; PfM18AAP inh-1: 47*; UBC13 inh: 0; Apaf1 inhib: 1; PfM18AAP inh-2: 21; CTSL1 confirm: -1

Results for COC(=O)[C@@H](NC(=O)Nc1cccc(Br)c1)C(C)C ?
EBNA-1 inh: 1; PfGluPho inh: 0; ZTA DNA inh: 5; PfM18AAP inh-1: -1; UBC13 inh: 6; Apaf1 inhib: -2

What do the screens show for `COc1ccc(N(C(=O)C(C)C)S(=O)(=O)c2cccs2)cc1`?
EBNA-1 inh: -8; PfGluPho inh: -15; ZTA DNA inh: -4; PfM18AAP inh-1: -9; UBC13 inh: 1; Apaf1 inhib: -5

How did N#CC1=C(N)C(C#N)(C#N)C2(CCC3(CC2)OCCO3)C2CC3(CC=C12)OCCO3 (stereo unspecified) do in these assays?
EBNA-1 inh: 4; PfGluPho inh: 3; ZTA DNA inh: -17; PfM18AAP inh-1: 55*; UBC13 inh: 0; Apaf1 inhib: -15; PfM18AAP inh-2: -3; CTSL1 confirm: -1

Results for Cc1ccccc1NC(=O)COC(=O)COc1ccc2ccc(=O)oc2c1 ?
PfGluPho inh: -10

What do the screens show for `O=C(Nn1cnnc1)c1ccc(Cl)cc1`?
EBNA-1 inh: -2; PfGluPho inh: 12; ZTA DNA inh: -8; PfM18AAP inh-1: 42*; UBC13 inh: 3; Apaf1 inhib: 1; PfM18AAP inh-2: 26; CTSL1 confirm: 0

How did S=c1nc(-c2ccccc2Cl)[nH][nH]1 do in these assays?
EBNA-1 inh: -14; PfGluPho inh: 18; ZTA DNA inh: -1; PfM18AAP inh-1: 49*; UBC13 inh: -3; Apaf1 inhib: -2; PfM18AAP inh-2: 2; CTSL1 confirm: -1

Results for Cc1cccc2sc(NNC(=O)c3ccc(S(=O)(=O)N4CC(C)CC(C)C4)cc3)nc12 (stereo unspecified) ?
EBNA-1 inh: 0; PfGluPho inh: 4; ZTA DNA inh: 10; PfM18AAP inh-1: 32*; UBC13 inh: -13; Apaf1 inhib: -17; PfM18AAP inh-2: -29; CTSL1 confirm: 0

How did Cc1ccc(NC(=S)NNC(C)(C)C)cc1 do in these assays?
EBNA-1 inh: -11; PfGluPho inh: 18; ZTA DNA inh: 1; PfM18AAP inh-1: -3; UBC13 inh: -7; Apaf1 inhib: -5

What do the screens show for `O=C1c2ccccc2C(=O)N1/N=C/c1ccc(O)c(O)c1O`?
PfGluPho inh: 98*; PfM18AAP inh-1: 66*; PfM18AAP inh-2: 40*; CTSL1 confirm: 2

What do the screens show for `CCc1nnc(NC(=O)CSc2nnc(CSc3nc(C)cc(C)n3)o2)s1`?
EBNA-1 inh: 2; PfGluPho inh: -4; ZTA DNA inh: -4; PfM18AAP inh-1: 36*; UBC13 inh: -2; Apaf1 inhib: -9; PfM18AAP inh-2: -28; CTSL1 confirm: 1

What do the screens show for `COc1ccc(NC(=O)c2cccc3ccccc23)cc1OC`?
PfGluPho inh: 3

What do the screens show for `CN(C)/C=C1\NC(=S)N(c2ccc(Cl)cc2)C1=O`?
EBNA-1 inh: -11; PfGluPho inh: 45; ZTA DNA inh: -7; PfM18AAP inh-1: 67*; UBC13 inh: -15; Apaf1 inhib: 1; PfM18AAP inh-2: 44*; CTSL1 confirm: 2

Results for O=C(NCC1CCCO1)NC1(C(F)(F)F)Oc2ccccc2O1 (stereo unspecified) ?
EBNA-1 inh: 11; PfGluPho inh: 0; ZTA DNA inh: 8; PfM18AAP inh-1: 37*; UBC13 inh: 5; Apaf1 inhib: 5; PfM18AAP inh-2: -16; CTSL1 confirm: 1

Results for CCCCCCCCn1cnc2c(N)c(C)c(C)cc21 ?
EBNA-1 inh: 7; PfGluPho inh: 41; ZTA DNA inh: 18; PfM18AAP inh-1: 2; UBC13 inh: 7; Apaf1 inhib: 8

How did CCOC(=O)CC1CCCCN1C(=O)c1cc(COc2cccc3cnccc23)on1 (stereo unspecified) do in these assays?
EBNA-1 inh: 3; PfGluPho inh: -2; ZTA DNA inh: 1; PfM18AAP inh-1: 0; UBC13 inh: 1; Apaf1 inhib: 11

How did O=C1C2Sc3[nH]c(=O)sc3C(c3ccccc3)C2C(=O)N1c1ccc(Cl)cc1 (stereo unspecified) do in these assays?
EBNA-1 inh: -9; PfGluPho inh: -29; ZTA DNA inh: 6; PfM18AAP inh-1: 36*; UBC13 inh: -5; Apaf1 inhib: 17; PfM18AAP inh-2: -15; CTSL1 confirm: -4

Results for CCC(C)c1ccc(O)c(NC(=S)NC(=O)c2cccs2)c1 (stereo unspecified) ?
PfGluPho inh: 21

Results for C#CCOCCOCCOCCNc1nc(N2CCN(C(=O)[C@H](CCC(=O)O)n3cc(C(N)CC(C)C)nn3)CC2)nc(N2CCN(C(=O)[C@H](Cc3cc4ccccc4[nH]3)n3cc(C(N)[C@H](C)CC)nn3)CC2)n1 (stereo partly specified) ?
EBNA-1 inh: 5; PfGluPho inh: 26; ZTA DNA inh: -7; PfM18AAP inh-1: -4; UBC13 inh: 5; Apaf1 inhib: 0

Results for Nc1ccc([N+](=O)[O-])cc1C(=O)NNC(=O)c1ccco1 ?
EBNA-1 inh: 7; PfGluPho inh: 4; ZTA DNA inh: 20; PfM18AAP inh-1: 33*; UBC13 inh: -7; Apaf1 inhib: -27; PfM18AAP inh-2: 14; CTSL1 confirm: 3

How did O=C(NC1CCCCC1)C(c1ccc(O)c(O)c1)N(C(=O)Cn1nnc2ccccc21)c1cccc(O)c1 (stereo unspecified) do in these assays?
EBNA-1 inh: 0; PfGluPho inh: -5; ZTA DNA inh: 7; PfM18AAP inh-1: 86*; UBC13 inh: 7; Apaf1 inhib: -5; PfM18AAP inh-2: 83*; CTSL1 confirm: -2
